Laboratory results published in ChEMBL document CHEMBL3992515, “Design, synthesis, and evaluation of a novel series of macrocyclic inhibitors of norovirus 3CL protease” (Eur J Med Chem, 2017).

How the values were obtained:
[1] = Inhibition of Norovirus 3CLpro using Edans-DFHLQ/GP-Dabcyl as substrate preincubated for 30 mins followed by substrate addition measured after 1 hr by FRET assay
In short: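 Protease and serial compound dilutions up to 100 μM (or DMSO) held in 20 mM HEPES pH 8, 200 mM NaCl, 0.4 mM EDTA, 60% glycerol, 6 mM DTT at 37°C for 30 min, then substrate added. Fluorescence (ex 360/em 460 nm) read 1 h later, background subtracted (no-protease well). IC50 from variable-slope curve fit; average of at least two determinations.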

Murine norovirus [2] = experiment: Antiviral activity against MNV replicon infected in mouse RAW264.7 cells assessed as inhibition of viral RNA replication after 24 hrs; conditions: RAW264.7, 24 h
Norovirus = experiment: Antiviral activity against Norovirus replicon infected in human HG23 cells assessed as inhibition of viral RNA replication after 48 hrs by qRT-PCR method; assay type: functional, cell-based
In short: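 HG23 cells (NV replicon-harboring hepatoma), confluent and semi-confluent, given medium with DMSO (<0.1%) or compound up to 20 μM for 48 h. Total RNA extracted and viral genome quantified by real-time qRT-PCR. EC50 fitted from dose-response; average of at least two determinations.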

[3] = Cytotoxicity against human HG23 cells after 48 hrs by crystal violet staining-based assay; assay type: cell-based; conditions: for CC50 at 48 h: HG23 cells, read-out: TC50; for CC50: hg23, 48 h, 48 h, read-out: TC50 (the source's name)
In short: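 Confluent NV replicon-bearing hepatoma HG23 cells exposed to compound at 1 to 100 μM for 48 h. Cytotoxicity read by CytoTox 96 nonradioactive assay and crystal violet staining; CC50 taken as concentration giving 50% cell death, averaged over at least two determinations.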

Murine norovirus [4] = experiment: Antiviral activity against MNV replicon infected in mouse RAW264.7 cells assessed as inhibition of viral RNA replication after 24 hrs; assay type: functional, cell-based
In short: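 Confluent RAW264.7 cells infected with MNV at MOI 0.1 for 1 h; inoculum then replaced with medium containing compound (up to 20 μM) or DMSO (0.1%). Further 24 h incubation; virus replication quantified by TCID50 titration. EC50 from dose-response fitting; values average of at least two determinations.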

Structure (SMILES): CC(C)C[C@@H]1NC(=O)OC(CCCc2ccccc2)CCCCCNC(=O)CC[C@@H](C=O)NC1=O (stereo partly drawn)
- IC50 [1]: 4.2 µM
- EC50 (Murine norovirus [2]): > 20 µM
- EC50 (Norovirus; Norovirus, HG23, 48 h): 7.5 µM
- CC50 at 48 h [3]: 71.5 µM

Structure (SMILES): C[C@@H]1NC(=O)OC(c2cccc(Cl)c2)CCCCCNC(=O)CC[C@@H](C=O)NC1=O (stereo partly drawn)
- IC50 [1]: > 100 µM
- EC50 (Murine norovirus [2]): > 20 µM
- EC50 (Norovirus; Norovirus, HG23, 48 h): > 20 µM
- CC50 at 48 h [3]: > 100 µM

Structure (SMILES): CC(C)C[C@@H]1NC(=O)OC(c2cccc(Cl)c2)CCCCCONC(=O)CC[C@@H](C=O)NC1=O (stereo in doubt; 36A)
- IC50 [1]: 30.5 µM
- EC50 (Murine norovirus [2]): 15.5 µM
- EC50 (Norovirus; Norovirus, HG23, 48 h): 3.6 µM
- CC50 at 48 h [3]: 68.3 µM

Structure (SMILES): CCCCCC1CCCCCNC(=O)CC[C@@H](C(O)S(=O)(=O)O)NC(=O)[C@H](CC(C)C)NC(=O)O1 (stereo partly drawn)
- IC50 [1]: 5.1 µM
- EC50 (Murine norovirus [2]): 14.6 µM
- EC50 (Norovirus; Norovirus, HG23, 48 h): 3.5 µM
- CC50 at 48 h [3]: 78.5 µM

Structure (SMILES): O=C[C@@H]1CCC(=O)NCCCCCC(c2cccc(Cl)c2)OC(=O)N[C@@H](CC2CCCCC2)C(=O)N1 (stereo in doubt; form 1)
- IC50 [1]: 4.1 µM
- EC50 (Murine norovirus [2]): 4.3 µM
- EC50 (Norovirus; Norovirus, HG23, 48 h): 2.1 µM
- CC50 at 48 h [3]: 62.4 µM

Structure (SMILES): O=C1CC[C@@H](C(O)S(=O)(=O)O)NC(=O)C2(CCCCC2)NC(=O)OC(c2cccc(Cl)c2)CCCCCCN1 (stereo partly drawn)
- IC50 [1]: > 100 µM
- EC50 (Murine norovirus [2]): > 20 µM
- EC50 (Norovirus; Norovirus, HG23, 48 h): > 20 µM
- CC50 at 48 h [3]: 46.6 µM

Structure (SMILES): CC(C)C[C@@H]1NC(=O)OC(c2cccc(Cl)c2)CCCCCNC(=O)CC[C@@H](C(O)S(=O)(=O)O)NC1=O (stereo partly drawn)
- IC50 [1]: 1.1 µM
- EC50 (Murine norovirus [2]): 15.1 µM
- EC50 (Norovirus; Norovirus, HG23, 48 h): 1.6 µM
- CC50 at 48 h [3]: > 100 µM

Structure (SMILES): CC(C)C[C@@H]1NC(=O)OC(Cc2ccccc2)CC/C=C/CNC(=O)CC[C@@H](C=O)NC1=O (stereo partly drawn)
- IC50 [1]: 2.5 µM
- EC50 (Murine norovirus [2]): > 20 µM
- EC50 (Norovirus; Norovirus, HG23, 48 h): 3.1 µM
- CC50 at 48 h [3]: > 100 µM

Structure (SMILES): O=C1CC[C@@H](C(O)S(=O)(=O)O)NC(=O)C2(CCCCC2)NC(=O)OC(c2cccc(Cl)c2)CCCCCN1 (stereo partly drawn)
- IC50 [1]: > 100 µM
- EC50 (Murine norovirus [2]): > 20 µM
- EC50 (Norovirus; Norovirus, HG23, 48 h): > 20 µM
- CC50 at 48 h [3]: 48.5 µM

Structure (SMILES): CC(C)C[C@@H]1NC(=O)OC(c2cccc(Cl)c2)CCCCCNC(=O)CC[C@@H](C=O)NC1=O (stereo partly drawn)
- IC50 [1]: 1.5 µM
- EC50 (Murine norovirus [2]): 13.2 µM
- EC50 (Norovirus; Norovirus, HG23, 48 h): 1.8 µM
- CC50 at 48 h [3]: > 100 µM

Structure (SMILES): CC(C)C[C@@H]1NC(=O)OC(c2cccc(Cl)c2)CCCCCCNC(=O)CC[C@@H](C=O)NC1=O (stereo partly drawn)
- IC50 [1]: 6.3 µM
- EC50 (Murine norovirus [2]): > 20 µM
- EC50 (Norovirus; Norovirus, HG23, 48 h): 5.4 µM
- CC50 at 48 h [3]: 67.4 µM

Structure (SMILES): CC(C)C[C@@H]1NC(=O)OC(c2cccc(Cl)c2)CCCCCONC(=O)CC[C@@H](C=O)NC1=O (stereo in doubt; 36B)
- EC50 (Murine norovirus [4]): 13.4 µM
- IC50 [1]: 46.7 µM
- EC50 (Norovirus): 5.1 µM
- CC50 [3]: 73.8 µM

Structure (SMILES): CC(C)C[C@@H]1NC(=O)OC(CCCc2ccccc2)CCCCCNC(=O)CC[C@@H](C(O)S(=O)(=O)O)NC1=O (stereo partly drawn)
- IC50 [1]: 6.8 µM
- EC50 (Murine norovirus [2]): > 20 µM
- EC50 (Norovirus; Norovirus, HG23, 48 h): 4.6 µM
- CC50 at 48 h [3]: 69.2 µM

Structure (SMILES): O=C[C@@H]1CCC(=O)NCCCCCCC(c2cccc(Cl)c2)OC(=O)NC2(CCCCC2)C(=O)N1 (stereo partly drawn)
- IC50 [1]: > 100 µM
- EC50 (Murine norovirus [2]): > 20 µM
- EC50 (Norovirus; Norovirus, HG23, 48 h): > 20 µM
- CC50 at 48 h [3]: 53.3 µM

Structure (SMILES): O=C[C@@H]1CCC(=O)NC/C=C/CCC(c2cccc(Cl)c2)OC(=O)N[C@@H](CC2CCCCC2)C(=O)N1 (stereo partly drawn)
- IC50 [1]: 1.3 µM
- EC50 (Murine norovirus [2]): 3.1 µM
- EC50 (Norovirus; Norovirus, HG23, 48 h): 1.5 µM
- CC50 at 48 h [3]: 42.3 µM

Structure (SMILES): O=C[C@@H]1CCC(=O)NCCCCCC(c2cccc(Cl)c2)OC(=O)NC2(CCCCC2)C(=O)N1 (stereo partly drawn)
- IC50 [1]: > 100 µM
- EC50 (Murine norovirus [2]): > 20 µM
- EC50 (Norovirus; Norovirus, HG23, 48 h): > 20 µM
- CC50 at 48 h [3]: 62.4 µM

Structure (SMILES): O=C[C@@H]1CCC(=O)NCCCCCC(c2cccc(Cl)c2)OC(=O)N[C@@H](CC2CCCCC2)C(=O)N1 (stereo in doubt; form 2)
- EC50 (Murine norovirus [4]): 6.5 µM
- IC50 [1]: 6.5 µM
- EC50 (Norovirus): 2.5 µM
- CC50 [3]: 45.3 µM

Structure (SMILES): CC(C)C[C@@H]1NC(=O)OC(Cc2ccccc2)CCCCCNC(=O)CC[C@@H](C=O)NC1=O (stereo partly drawn)
- IC50 [1]: 4.6 µM
- EC50 (Murine norovirus [2]): > 20 µM
- EC50 (Norovirus; Norovirus, HG23, 48 h): 8.8 µM
- CC50 at 48 h [3]: > 100 µM

Structure (SMILES): C[C@@H]1NC(=O)OC(c2cccc(Cl)c2)CCCCCCNC(=O)CC[C@@H](C=O)NC1=O (stereo partly drawn)
- IC50 [1]: 62.3 µM
- EC50 (Murine norovirus [2]): > 20 µM
- EC50 (Norovirus; Norovirus, HG23, 48 h): 9.5 µM
- CC50 at 48 h [3]: > 100 µM

Structure (SMILES): CC(C)C[C@@H]1NC(=O)OC(c2ccccc2)CCCCCNC(=O)CC[C@@H](C=O)NC1=O (stereo partly drawn)
- IC50 [1]: 1.3 µM
- EC50 (Murine norovirus [2]): > 20 µM
- EC50 (Norovirus; Norovirus, HG23, 48 h): 7.7 µM
- CC50 at 48 h [3]: > 100 µM

Structure (SMILES): CCCCCC1CCCCCNC(=O)CC[C@@H](C=O)NC(=O)[C@H](CC(C)C)NC(=O)O1 (stereo partly drawn)
- IC50 [1]: 3.2 µM
- EC50 (Murine norovirus [2]): 12.1 µM
- EC50 (Norovirus; Norovirus, HG23, 48 h): 3.1 µM
- CC50 at 48 h [3]: 72.7 µM

Structure (SMILES): CC(C)C[C@@H]1NC(=O)OC(c2cccc(Cl)c2)CCCCCNC(=O)CC[C@@H](C(=O)C(=O)NC2CC2)NC1=O (stereo partly drawn)
- IC50 [1]: 2.3 µM
- EC50 (Murine norovirus [2]): 15.5 µM
- EC50 (Norovirus; Norovirus, HG23, 48 h): 9.1 µM
- CC50 at 48 h [3]: 53.1 µM
